{
  "source": "paper PMC8359308",
  "about": "(Clinical Pharmacology in Drug Development, 2020)",
  "key": {"[1]": {"assay": "Safety assessment after single oral 100 mg dose", "assay_type": "in vivo, human", "details": "all 24 participants", "procedure,_shortened": "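Participants were confined from day -1 through day 6, with telephone follow-up 28–35 days post-dose. AEs, laboratory values, physical examination, vital signs, ECGs and concomitant medications were monitored throughout. AEs were treatment-emergent if onset or worsening came after dosing and before follow-up, and were coded with MedDRA 22.0. Baseline was the last predose measurement. Analysis was descriptive.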"}, "[2]": {"details": "rifampin coadministered versus glasdegib alone; cited from earlier work"}, "[3]": {"details": "ketoconazole coadministered versus glasdegib alone; cited from earlier work"}, "[4]": {"assay": "Unbound fraction in plasma by equilibrium dialysis", "assay_type": "in vitro ADME, human", "details": "for f u (fraction of unbound drug in plasma): geometric mean (%CV); for f u in plasma: statistic not given"}, "[5]": {"tested_on": "cytochrome P450 (CYP) 3A4/5", "details": "human hepatocytes, reaction phenotyping; cited from earlier work"}, "[6]": {"details": "mostly normal hepatic function or mild hepatic impairment; cited from earlier work"}, "[7]": {"details": "food with high calories and high fat content or concurrent rabeprazole; cited from earlier work"}, "[8]": {"details": "cited from earlier work"}, "[9]": {"assay_type": "in vivo, human", "details": "for AUC(0-inf) / AUC(0-t) / Tmax: po, total glasdegib; for AUC(0-inf): AUCinf; for AUC(0-inf) / AUC(0-t) / Tmax / CL/F, total glasdegib / Cmax, total glasdegib: single oral 100 mg, fasted; for AUC(0-t): AUClast; for Tmax: median (range)", "procedure,_shortened": "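Single oral 100 mg tablet dose of test compound after ≥10 h fast, with about 240 mL water and no food for 4 h. Plasma drawn predose and 1–120 h post-dose, total drug measured by validated LC-MS/MS. AUCinf (AUClast + Clast/kel, linear/log trapezoidal) and observed Cmax came from noncompartmental analysis. Log-transformed values were compared by one-way ANOVA (unequal variance), giving adjusted GMR versus normal-function controls with 90% CI.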"}, "[10]": {"assay": "Phase I single-dose pharmacokinetics of unbound plasma glasdegib", "assay_type": "in vivo, human", "details": "single oral 100 mg, fasted", "procedure,_shortened": "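Single oral 100 mg tablet with about 240 mL water after a fast of at least 10 h, with no food for 4 h post-dose. Unbound samples were taken predose and at 1, 2 and 4 h. K2EDTA plasma was dialysed against PBS to equilibrium (6 h). Sertraline (300 ng/mL) served as positive control and glasdegib (100 ng/mL) as dialysis QC. Samples were read by LC-MS/MS (LLQ 1 ng/mL). Unbound parameters = fu × total noncompartmental values.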"}, "[11]": {"details": "human, plasma, 100 mg, moderate hepatic impairment (n = 8), arithmetic mean ± SD"}, "[12]": {"details": "human, plasma, 100 mg, moderate hepatic impairment (n = 8), geometric mean (%CV)"}, "[13]": {"details": "human, plasma, 100 mg, normal hepatic function (n = 8), arithmetic mean ± SD"}, "[14]": {"details": "human, plasma, 100 mg, normal hepatic function (n = 8), geometric mean (%CV)"}, "[15]": {"details": "human, plasma, 100 mg, severe hepatic impairment (n = 8), arithmetic mean ± SD"}, "[16]": {"details": "human, plasma, 100 mg, severe hepatic impairment (n = 8), geometric mean (%CV)"}, "[17]": {"details": "severe hepatic impairment cohort"}, "[18]": {"details": "moderate hepatic impairment (n = 8), arithmetic mean ± SD"}, "[19]": {"details": "moderate hepatic impairment (n = 8), geometric mean (%CV)"}, "[20]": {"details": "normal hepatic function (n = 8), arithmetic mean ± SD"}, "[21]": {"details": "normal hepatic function (n = 8), geometric mean (%CV)"}, "[22]": {"details": "severe hepatic impairment (n = 8), arithmetic mean ± SD"}, "[23]": {"details": "severe hepatic impairment (n = 8), geometric mean (%CV)"}},
  "note": "Like-named read-outs stand apart in the source and are kept apart here.",
  "data": [
    {"smiles": "CN1CC[C@@H](NC(=O)Nc2ccc(C#N)cc2)C[C@@H]1c1nc2ccccc2[nH]1", "note": "[glasdegib]", "values": [
      {"measurement": "clinically significant changes in laboratory values, vital signs, or ECGs", "setting": "[1]", "value": "no clinically significant changes in vital signs or ECGs"},
      {"measurement": "deaths, serious AEs, severe treatment-emergent AEs, discontinuations", "setting": "[1]", "value": "no deaths, serious AEs, severe treatment‐emergent AEs, discontinuations from the study"},
      {"measurement": "decrease in glasdegib AUCinf", "setting": "[2]", "value": "approximately 70%"},
      {"measurement": "decrease in glasdegib Cmax", "setting": "[2]", "value": 35, "unit": "%"},
      {"measurement": "increase in glasdegib AUCinf", "setting": "[3]", "value": 2.4, "unit": "fold"},
      {"measurement": "increase in glasdegib Cmax", "setting": "[3]", "value": 1.4, "unit": "fold"},
      {"measurement": "f u (fraction of unbound drug in plasma)", "setting": "[4]; moderate hepatic impairment (n = 8)", "value": "0.08 (7)"},
      {"measurement": "f u in plasma", "setting": "[4]; moderate hepatic impairment group", "value": 0.08},
      {"measurement": "f u (fraction of unbound drug in plasma)", "setting": "[4]; normal hepatic function (n = 8)", "value": "0.08 (16)"},
      {"measurement": "f u in plasma", "setting": "[4]; normal hepatic function cohort", "value": 0.08},
      {"measurement": "f u (fraction of unbound drug in plasma)", "setting": "[4]; severe hepatic impairment (n = 8)", "value": "0.12 (15)"},
      {"measurement": "f u in plasma", "setting": "[4]; severe hepatic impairment group", "value": 0.12},
      {"measurement": "higher f u compared with the normal function cohort", "setting": "[4]; severe impairment cohort", "value": 50, "unit": "%"},
      {"measurement": "enzyme in glasdegib biotransformation", "setting": "[5]", "value": "major enzyme"},
      {"measurement": "baseline hepatic function as covariate for variation in glasdegib PK", "setting": "[6]", "value": "not a statistically significant covariate"},
      {"measurement": "effect on glasdegib exposure", "setting": "[7]", "value": "minimal effect"},
      {"measurement": "dose proportionality of pharmacokinetics", "setting": "[8]", "value": "linear dose‐proportional pharmacokinetics"},
      {"measurement": "mean half-life", "setting": "[8]; clinical dose of 100 mg once daily", "value": 17.4, "unit": "h"},
      {"measurement": "unbound in plasma", "setting": "[8]; plasma protein binding, moderately to highly bound", "value": "< 10", "unit": "%"},
      {"measurement": "half-life", "setting": "[9]; human, plasma, oral, 100 mg, mean terminal half-life, range across all hepatic function groups", "value": "18.4 to 20.7", "unit": "h"},
      {"measurement": "AUC(0-inf)", "setting": "[9]; [11]", "value": "12300 ± 3500", "unit": "ng·h/mL"},
      {"measurement": "AUC(0-inf)", "setting": "[9]; [12]", "value": 11900, "unit": "ng·h/mL"},
      {"measurement": "AUC(0-inf)", "setting": "[9]; [13]", "value": "11900 ± 6100", "unit": "ng·h/mL"},
      {"measurement": "AUC(0-inf)", "setting": "[9]; [14]", "value": 10700, "unit": "ng·h/mL"},
      {"measurement": "AUC(0-inf)", "setting": "[9]; [15]", "value": "8660 ± 3130", "unit": "ng·h/mL"},
      {"measurement": "AUC(0-inf)", "setting": "[9]; [16]", "value": 8110, "unit": "ng·h/mL"},
      {"measurement": "AUC(0-t)", "setting": "[9]; [11]", "value": "12200 ± 3460", "unit": "ng·h/mL"},
      {"measurement": "AUC(0-t)", "setting": "[9]; [12]", "value": 11800, "unit": "ng·h/mL"},
      {"measurement": "AUC(0-t)", "setting": "[9]; [13]", "value": "11800 ± 6080", "unit": "ng·h/mL"},
      {"measurement": "AUC(0-t)", "setting": "[9]; [14]", "value": 10600, "unit": "ng·h/mL"},
      {"measurement": "AUC(0-t)", "setting": "[9]; [15]", "value": "8480 ± 3100", "unit": "ng·h/mL"},
      {"measurement": "AUC(0-t)", "setting": "[9]; [16]", "value": 7940, "unit": "ng·h/mL"},
      {"measurement": "Tmax", "setting": "[9]; human, plasma, 100 mg, moderate hepatic impairment (n = 8)", "value": 2.5, "unit": "h"},
      {"measurement": "Tmax", "setting": "[9]; human, plasma, 100 mg, normal hepatic function (n = 8)", "value": 1.5, "unit": "h"},
      {"measurement": "Tmax", "setting": "[9]; human, plasma, 100 mg, severe hepatic impairment (n = 8)", "value": 1, "unit": "h"},
      {"measurement": "reduction in AUCinf versus normal hepatic function, total glasdegib", "setting": "[9]; [17]", "value": 24, "unit": "%"},
      {"measurement": "reduction in Cmax versus normal hepatic function, total glasdegib", "setting": "[9]; [17]", "value": 42, "unit": "%"},
      {"measurement": "CL/F, total glasdegib", "setting": "[9]; [18]", "value": "8.8 ± 2.8", "unit": "L/h"},
      {"measurement": "Cmax, total glasdegib", "setting": "[9]; [18]", "value": "899.8 ± 215.7", "unit": "ng/mL"},
      {"measurement": "CL/F, total glasdegib", "setting": "[9]; [19]", "value": "8.4 (31) L/h"},
      {"measurement": "Cmax, total glasdegib", "setting": "[9]; [19]", "value": "875.9 (26) ng/mL"},
      {"measurement": "CL/F, total glasdegib", "setting": "[9]; [20]", "value": "10.2 ± 4.3", "unit": "L/h"},
      {"measurement": "Cmax, total glasdegib", "setting": "[9]; [20]", "value": "989.9 ± 373.1", "unit": "ng/mL"},
      {"measurement": "CL/F, total glasdegib", "setting": "[9]; [21]", "value": "9.3 (49) L/h"},
      {"measurement": "Cmax, total glasdegib", "setting": "[9]; [21]", "value": "924.4 (43) ng/mL"},
      {"measurement": "CL/F, total glasdegib", "setting": "[9]; [22]", "value": "13.3 ± 5.8", "unit": "L/h"},
      {"measurement": "Cmax, total glasdegib", "setting": "[9]; [22]", "value": "612.0 ± 342.8", "unit": "ng/mL"},
      {"measurement": "CL/F, total glasdegib", "setting": "[9]; [23]", "value": "12.3 (42) L/h"},
      {"measurement": "Cmax, total glasdegib", "setting": "[9]; [23]", "value": "536.3 (59) ng/mL"},
      {"measurement": "CLu/F, unbound glasdegib", "setting": "[10]; [18]", "value": "104.6 ± 34.6", "unit": "L/h"},
      {"measurement": "CLu/F, unbound glasdegib", "setting": "[10]; [19]", "value": "100.2 (31) L/h"},
      {"measurement": "CLu/F, unbound glasdegib", "setting": "[10]; [20]", "value": "124.7 ± 43.5", "unit": "L/h"},
      {"measurement": "CLu/F, unbound glasdegib", "setting": "[10]; [21]", "value": "118.4 (35) L/h"},
      {"measurement": "CLu/F, unbound glasdegib", "setting": "[10]; [22]", "value": "111.9 ± 58.1", "unit": "L/h"},
      {"measurement": "CLu/F, unbound glasdegib", "setting": "[10]; [23]", "value": "101.6 (47) L/h"}
    ]}
  ]
}
